From the RNAGym collection of RNA variant scans (doi:10.1126/science.aae0568) come the findings set out here.

B1: tRNA (parent)
chain: GUUCCGUUGGCGUAAUGGUAACGCGUCUCCCUCCUAAGGAGAAGACUGCGGGUUCGAGUCCCGUACGGAACG

This sample holds only a part of the variants without activity.

The data set covers variants of B1. In words: yeast fitness relative to wild type (ratio to wild type); higher = fitter; tRNA-Arg(CCU), competitive growth, 37 C, YPD. Put shortly:
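A pool of Saccharomyces cerevisiae strains, each with a tRNA-Arg(CCU) gene variant at the native genomic locus, was competed in YPD at 37°C for 24 hours across six parallel replicates. The variants had been chemically synthesised at a 3% per-site mutation rate over 69 sites, and gene amplicons before and after competition were read by 100-nucleotide paired-end sequencing. Darwinian fitness relative to wild type rested on changes in genotype frequencies. Genotypes required ≥ 100 starting reads, and estimates < 0.5 were set to 0.5.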
Regarding GUUCCGUUGGCGUACUGGUUACGCGUCUCCGUCCUAAGGAGAAGACUGCGGGUUCGAGUCCCGUACGGAACG, the yeast fitness is 0.562.
Consider GUUCCGUUGGCGUUAAGGUAACGCGUGUCCCUCCUAAGGUGAAGACUGGGGGUUCGAGUCCCGUUCGGAACG, for which the yeast fitness is no more than 0.5.
In the case of GUUCCGUUGGCGUUAUGGUAACGCGUCUCCCUCCUAAGGAGAAGACUGCGGGAUCGAGUCCCGUUCGGAACG, the yeast fitness is no more than 0.5.
For GUUCCGUUGGCGUACUGGUAGCACGUUUCCCUCCUAAGGAGAAGACUGCGGGUUCGAGUCCCGUACGGAACG, the yeast fitness was no more than 0.5.
On to GUUCCGUUGGCGUUAUGGUAACGCGGCUCCCUCCUAAGGAGAAGACUGCGGGUUCGAGUCCCGUACGGAACG, for which the yeast fitness worked out at 0.675.
For GUUCCGUUGGCGUUAUGGUAACGCGCCUCCCUCCUAAGGAGAAGACUGCGGGUUCGAGUCCCGUACGGAACG, the yeast fitness came to 0.698.
On to GUUCCGUUGGCGUACUGGUUACGCGUCUCAGUCCUAAGGAGAAGACUGCGGGUUCGAGUCCCGUACGGAACG, for which the yeast fitness was no more than 0.5.
GUUCCGUUGGCGUUAUGGAAACGCGUCUCCCUCCUCAGGAGAAGACUGCGGGUUCGAGUCCCAUACGGAACG: the yeast fitness was 0.586.
Turning to GUUCCGUUGGCGUACUGGUGACGCGUCUCCCUCCUAAGGAGAAGACUGCGGGUUCGAGUCCUGGACGGAACG, the yeast fitness was no more than 0.5.
Consider GUUCCGUUGGCGUUAUGGUAACGCGACUCCCUCCUAAGGAGGAGACUGCGGGUUCGAGGUCCGUACGGAACG, for which the yeast fitness was no more than 0.5.
As for GUUCCGUUGGCGUACUGGUAGCGCGUGUCCCUCCUAAGGAGAAGACUGCGGGUUCGAGUCCCGUACGGAACG, the yeast fitness was no more than 0.5.
As for GUUCCGUUGGCGUUAUGGAAACGCGUCUCCCUCCUAAGGAGAAGACUGCGGGUUCGAGUGCCGUACGGAGCG, the figure is 0.531; as for GUUCCGUUGGCGUUAAGGUAACGCGUGUCCCUCCUAAGGUGAAGACUGCGGGUUCGAGUCCCGUACGGAACG, no more than 0.5.
As to GUUCCGUUGGCGUACUGGUACCGCGUCUCCCUCCUAACGAGAAGACUGCGGGUUCGAGUCCCCUACGGAUCG, the yeast fitness came out at 0.513.
For GUUCCGUUGGCGUUAUGGAAACGCGUCUCCCUCCUAAGGAGAAGACUGCGGGUUAGAGUCGCGUACGGAACG, the yeast fitness was no more than 0.5.
For GUUCCGUUGGCGUUAUGGUAACGCGCCUCCCUCCUAAGGAGUAGACUGCGGGUUCGAGUGCCGUACGGAACG, the yeast fitness was no more than 0.5.
GUUCCGUUGGCGUACUGGUAGCGCGUCUCCCUCCUGAGGAGAAGACUGUGGGUUCGAGUCCCGUACUGAACG: the yeast fitness was no more than 0.5.
Regarding GUUCCGUUGGCGUACUGGUCACGCGUCUCCCUCCUAAGCAGAAGACUGCGGGUUCGAGUCCCGUACGGAACG, the yeast fitness was no more than 0.5.
On to GUUCCGUUGGCGUUAUGGUAACGCGUCCCCCUCCUAAGGAGAAGACUGUAGGUUCGAGUCGCGUACGGCACG, for which the yeast fitness is 0.621.
With GUUCCGUUGGCGUUAUGGUAACGCGGCUCCCUACUAAGGUGAAGACUGCGGGUUCGAGUCCCGUACGGUACG, the yeast fitness is no more than 0.5.
Consider GUUCCGUUGGCGUUAUGGUAACGCGUCUCCCCCCUAGGGAGAAGACUGUGGGUUCGAGUCCCGUACGGAACG, for which the yeast fitness was no more than 0.5.
With GUUCCGUUGGCGUUAUGGUAACGCGCCUCCCUCCUAAGGAGUAGACUGCGGGUUCGAGUCCCGUACGGAACG, the yeast fitness was determined as 0.676.
On to GUUCCGUUGGCGUUAUGGAAACGUGUCUCCCUCCUAAGGAGAAGACUGCGGGUUGGAGUCCCGUACGGAUCG, for which the yeast fitness was determined as 0.532.
As for GUUCCGUUGGCGUUAUGGAAACACGUCUCCCUCCUAAGGAGACGACCGCGGGUUCGCGUCCCGUACGGAACG, the yeast fitness was no more than 0.5.
On to GUUCCGUUGGCGUACUGGUUACGCGUCUCCCUCCUAAGGAGAAGACUGCGGGUUCGAGUCCCGUACGGAACG, for which the yeast fitness came out at 0.63.
Take GUUCCGUUGGCGUACUGGUGACGCGUCUCCCUCCUAAGGAGAAGACUGCGGGUUCGAGUCCCGUACGGAACG: the yeast fitness stood at 0.78.
As to GUUCCGUUGGCGUACUGGUGACACGUCUCCCUCCUAAGGAGAAGAAUGGGGGUUCGAGUCCCGUUCGGAUCG, the yeast fitness is no more than 0.5.
As for GUUCCGUUGGCGUUAUGGUAACGCGCCUCCCUCCUAAGGAGUAGACUGUGGGUUCGAGUCCCGUACGGAACG, the yeast fitness was 0.536.
As to GUUCCGUUGGCGUUAUGGUAACGCGUCUCCCUCCUAAGGAGAAGACAGCGGGUUCGAGUCCCGUACAGAACG, the yeast fitness was no more than 0.5.
On to GUUCCGUUGGCGUUAUGGUAACGCGUCUCCCUCCUAAGGAGAAGACAGCGGGUUCGAGUCACGUACGGAACG, for which the yeast fitness was no more than 0.5.
GUUCCGUUGGCGUUAUGGUAACGCGUCACCCUCCUAAGGAGAAGACUGCGGGUUCGAGUCCCGUACGGAACG: the yeast fitness worked out at 0.579.
As to GUUCCGUUGGCGUUAGGGAAACGCGUCUCCCUCCUAAGGAGGAGACUGCGGGUUCGAGUCGCGUACGGAACG, the yeast fitness was 0.535.
Consider GUUCCGUUGGCGUACUGGUGACGCGUCUGCCUCCUAAGGAGAAGACUGCGGGUUCGAGUCCCGUACGGAACG, for which the yeast fitness was no more than 0.5.
Consider GUUCCGUUGGCGUUAAGGUAACGCGUCUCCCUGCUAAGGAGAAGCCUGCGGGUUCGAGUCCCGUACGGUACG, for which the yeast fitness was no more than 0.5.
On to GUUCCGUUGGCGUUAUGGUAACGCGGCUCCCUCCUACGGAGAAGACUGCGGGUUCGAGUCCCGUACGGAACG, for which the yeast fitness was no more than 0.5.
For GUUCCGUUGGCGUACUGGUAGUGCGUCUCCCUCCUAAGGAGAAGACUGUGGGUUCGAGUCCCGUACGGAACG, the yeast fitness was no more than 0.5.
For the variant GUUCCGUUGGCGUACUGGUGGCGCGUCUCCCUCCUAAGGAGAAGACUGCGGGUUCGUGUCCCGUACGGAACG, the yeast fitness was no more than 0.5.
As for GUUCCGUUGGCGUUAUGGUAACGCGGCUCCCUCCUAAGCAGAAGACUGCGGGUUCGAGUCCCGUACGGAUCG, the figure is no more than 0.5.
